Compounds with a hit are over-represented: about 3.5% of the library has one in this group of screens.
PAFAH2 inh: PAFAH2 enzyme inhibitors, primary screen, biochemical, fluorescence polarization, human. inhibition, % at 3.39 µM. Platelet-activating factor acetylhydrolase 2, cytoplasmic (Homo sapiens), Q99487. AID 492956, 2010. actives 0.99% (n = 340,000). recombinant PAFAH2, FP-rhodamine activity probe;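 active means inhibition above the mean over all tested compounds plus 3 SD, cut at about 30% in these data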;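 further: inhibitors block probe labeling of enzyme so polarization drops; 0% = enzyme with DMSO and 100% = wells lacking PAFAH2 protein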
PAFAH1B2 inh: PAFAH1B2 enzyme inhibitors, primary screen, biochemical, fluorescence polarization, human; AID 492953, 2010; actives 1.2% (n = 340,000); inhibition, % at 3.39 µM; recombinant PAFAH1B2, FP-rhodamine activity probe; Platelet-activating factor acetylhydrolase IB subunit alpha2 (Homo sapiens), P68402;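 active means inhibition above the mean of all tested compounds plus 3 SD, cut at about 24% in these data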;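 further: 0% = enzyme with DMSO and 100% = wells lacking PAFAH1B2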
PAFAH1B3 FP inh: PAFAH1B3 enzyme inhibitors, primary screen, biochemical, fluorescence polarization, human; actives 0.28% (n = 340,000); recombinant PAFAH1B3, FP-rhodamine probe; inhibition, % at 3.39 µM;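 active means inhibition above the screen-wide average of all tested compounds plus 3 SD, cut at about 25% in these data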;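 further: 0% = enzyme with DMSO only and 100% = wells lacking PAFAH1B3 protein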
PREPL inh: PREPL enzyme inhibitors, primary screen, biochemical, fluorescence polarization; recombinant PREPL, fluorescence polarization activity-based probe; inhibition, % at 5.96 µM; actives 0.68% (n = 320,000); AID 2751, 2010; in the data active means inhibition above about 43%;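 further: 0% = enzyme with DMSO and 100% = wells lacking enzyme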
pPAFAH FP inh: pPAFAH enzyme inhibitors, primary screen, biochemical, fluorescence polarization, human; recombinant pPAFAH, FP-rhodamine probe fluorescence polarization; actives 1.5% (n = 330,000); Platelet-activating factor acetylhydrolase (Homo sapiens), Q13093; inhibition, % at 3.39 µM;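 active means inhibition above the mean inhibition across the screen plus 3 SD, cut at about 25% in these data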;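 further: inhibitors block binding of the rhodamine activity-based probe so polarization drops; 0% = enzyme with DMSO and 100% = wells lacking pPAFAH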
Apaf-1 inh: inhibitors of human Apaf-1 apoptosome, primary screen, biochemical, DEVD-Rh110 fluorescence, uHTS | Apoptotic protease-activating factor 1 (Homo sapiens), O14727 | reconstituted apoptosome caspase-3 activity | inhibition, % at 20 µM | actives 0.71% (n = 330,000); active means inhibition of at least 40% at 20 µM;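 further: plate controls were DMSO wells for no effect and DEVD-CHO caspase inhibitor wells for full effect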
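System: Apoptosome proteins | Medium: Hepes pH 7.5 with detergent and BSA | Also added: Cytochrome c trigger plus (Z-DEVD)2-Rh110 caspase-3 substrate | Incubation: 30 min compound preincubation, 50 min activation, room temperature | Detection: Rhodamine 110 fluorescence at Ex 480/Em 540 nm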
An asterisk follows results filed as active; . = no result shown; + = active, no number.

SMILES | PAFAH2 inh | PAFAH1B2 inh | PAFAH1B3 FP inh | PREPL inh | pPAFAH FP inh | Apaf-1 inh
O=C(NC1CCS(=O)(=O)C1)Oc1ccccc1 (centres undefined) | 4 | -5 | 3 | -9 | 3 | 51*
CN1CCN(S(=O)(=O)c2ccc(Sc3nnc(-c4cccs4)n3-c3ccccc3)nc2)CC1 | -1 | 33* | 0 | 9 | 4 | 6
CS(=O)(=O)c1ccc(C(=O)N2CCN(C(=O)c3ccco3)CC2)cc1 | 0 | -1 | -1 | . | . | -10
NS(=O)(=O)c1ccc(NC(=O)COC(=O)c2ccc([N+](=O)[O-])s2)cc1 | 43* | 12 | 30* | 7 | 33* | 10
O=C(CNC(=O)c1ccccc1F)OCC(=O)c1ccc(Cl)s1 | 10 | 5 | -1 | 18 | 6 | 6
COc1ccc(C(=O)CSC2=C(C#N)C3(CCCCC3)C(C#N)=C(N)N2)cc1 | 0 | 27* | 5 | 0 | 5 | 2
CCOC(=O)N1CCN(C(=O)C2CCN(S(=O)(=O)c3ccc(OC)cc3)CC2)CC1 | 8 | 10 | 1 | -3 | 5 | -3
COc1ccc2c3c(cccc13)C(=O)CC2 | 126* | 100* | 110* | . | . | .
COC(=O)CNC(=O)C1Nc2ccccc2C2C=CCC12 (centres undefined) | 0 | 3 | 5 | 10 | 16 | 12
C/C=C/c1ccc(OCCOc2cc(C=O)ccc2OC)c(OC)c1 | 5 | 8 | -3 | -5 | 28* | 6
Cc1ccc(S(=O)(=O)NC(=O)Nc2cccc(S(=O)(=O)N(C)C)c2)cc1 | 5 | 4 | 3 | -3 | 6 | -6
O=C(Oc1c(CN2CCOCC2)cc(Cl)c2cccnc12)c1ccccc1 | 1 | 6 | 9 | 16 | 3 | 4
CN(C)S(=O)(=O)c1ccc(N2CCCC2)c(C(=O)NC2CCCCC2)c1 | 0 | 0 | 12 | 10 | 8 | 1
O=C(O)c1ccccc1C(=O)Nc1cc(C(F)(F)F)ccc1N1CCCC1 | 8 | 6 | 5 | 0 | 30* | 8
COc1ccc(Cn2nnnc2CN(Cc2cc3cc(C)ccc3[nH]c2=O)C2CCCC2)cc1 | 4 | 26* | 3 | 7 | 2 | 22
Cc1occc1C(=O)N/N=C/C1=C(N2CCOCC2)C(=C\c2ccc(Cl)cc2)/CC1 | -5 | -1 | 3 | 8 | 8 | 19
O=C(CN1C(=O)c2ccccc2C1=O)c1ccccc1 | 2 | 5 | 3 | -3 | 7 | 1
COC(=O)c1sc(-c2ccc(C(C)(C)C)cc2)cc1NC(=O)COCC(=O)O | . | . | . | -14 | 28* | 28
COc1ccc(S(=O)(=O)Nc2ccc3c(c2)CC(=O)N([C@@H](C)CO)C[C@@H](C)[C@@H](CN(C)Cc2ccccc2)O3)cc1 | 3 | 38* | 7 | 9 | 11 | 23
CC(O)c1nc2ccc(C(=O)O)cc2[nH]1 (centres undefined) | 2 | 3 | 8 | -17 | 3 | -29
CSC[C@@H]1NC(=S)N(c2ccc(C)cc2)C1=O | 15 | 27* | 49* | -11 | 14 | -3
COc1ccc(S(=O)(=O)Oc2ccc3ccccc3c2)cc1 | 2 | 7 | 12 | -15 | 0 | 7
CN(C(=S)Nc1ccc(Oc2ccccc2)cc1)c1ccc(O)cc1 | -9 | 5 | 8 | 18 | 27* | .
Cc1ccc(C2(c3noc(CN4CCC(C(=O)N5CCOCC5)CC4)n3)CCCC2)cc1 | -2 | 27* | 3 | -8 | 8 | -22
COc1ccc(NC(=O)CSc2ccc3nnc(-c4cccnc4)n3n2)c(OC)c1 | 2 | 1 | 10 | 45* | 7 | -1
SMILES | PAFAH2 inh | PAFAH1B2 inh | PAFAH1B3 FP inh | PREPL inh | pPAFAH FP inh | Apaf-1 inh
O=C1NC[C@@H](c2ccccc2)OC(=O)[C@@H](Cc2ccc(F)cc2)CC/C=C/C[C@H]1CC(=O)N(CCO)Cc1ccccc1 | 1 | 66* | 10 | 26 | 20 | 27
OCCCn1c(-c2ccccc2)csc1=Nc1ccccc1 | 6 | 4 | 7 | 12 | 4 | 18
CC(=O)Nc1ccc(NC(=O)C(C)OC(=O)CSc2ccc(Br)cc2C)cc1 (centres undefined) | 10 | 24* | -4 | -5 | 15 | 12
Cn1c(=O)c([N+](=O)[O-])c(NCC2CCCO2)c2ccccc21 (centres undefined) | 7 | 5 | 12 | 3 | -2 | -23
COc1cccc(NC(=O)N2C3CCCC2CC(NC(=O)C(C)(C)C)C3)c1 (centres undefined) | 3 | 7 | 0 | -2 | 5 | 0
COc1ccccc1-n1c(SCC(=O)N2CCOCC2)nc(O)c(Cc2ccccc2)c1=O | 10 | -1 | -4 | -7 | 8 | 4
CCOCCCN(C(=O)Cn1nnc(-c2ccc(OC)c(OC)c2)n1)C(C(=O)NCC1CCCO1)c1ccc(F)cc1 (centres undefined) | -11 | 0 | 12 | -7 | 0 | 10
CCC(=O)NC(c1ccc(Cl)cc1Cl)c1ccc2cccnc2c1O (centres undefined) | 6 | 0 | 14 | -3 | 27* | 19
COC(=O)[C@]1(Cc2ccccc2)N[C@H](CN(C)S(=O)(=O)c2ccc(C(C)(C)C)cc2)[C@@H]2C(=O)N(C)C(=O)[C@@H]21 | 4 | 7 | 9 | 14 | -1 | 21
Cc1cc(C)c(C#N)c(N2CCCC2)n1 | -1 | 1 | 7 | -10 | 2 | -11
O=C(NCC1CCCCC1)c1ccc(Br)o1 | -1 | 2 | 3 | 0 | 0 | 2
COc1ccc(C(F)(F)F)cc1N/C=C/c1nnnn1-c1ccc(C)cc1 | 1 | 5 | 5 | -1 | 5 | 9
OCC[C@H]1C[C@H](O)[C@@H](O)[C@@]2(Cc3ccccc3O2)O1 | 2 | -1 | 7 | -7 | -2 | -8
COc1cccc(/C=N/NC(=O)C(=O)Nc2ccccc2OC(F)(F)C(F)F)c1O | 35* | 5 | 27* | 10 | 12 | 14
CCCC(=O)c1ccc(O)cc1O | 0 | 3 | 5 | . | . | -1
CCc1ccc2c(c1)c(N=NC1=NC(=O)CS1)c(O)n2CC | 12 | 6 | 5 | 6 | 6 | 9
O=C(NNS(=O)(=O)c1ccc(F)cc1)c1cc(Cl)ccc1O | 8 | 26* | 9 | . | . | -5
O=c1c(-c2ccc(O)cc2)coc2cc(O)ccc12 | -5 | 2 | 11 | 6 | -1 | -1
COc1ccc2[nH]c(C(=O)O)c(NS(=O)(=O)c3ccc(F)cc3)c2c1 | 5 | 27* | 8 | -6 | 4 | 5
